TRPC4 agonist: activators of mouse TRPC4 channel. 310,000 tested, 0.49% active. HEK293 TRPC4beta/mu-opioid, Fluo4 calcium fluorescence; hits give high values. AID 2237. B-score at 10 µM;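 active = B-score above 5 SD of library B-scores, and initial fluorescence ratio not above library mean plus 5 SD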;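 also: positive B-score marks a calcium rise read as TRPC4 activation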
Target sequence (Q9QUQ5 whole entry, looked up): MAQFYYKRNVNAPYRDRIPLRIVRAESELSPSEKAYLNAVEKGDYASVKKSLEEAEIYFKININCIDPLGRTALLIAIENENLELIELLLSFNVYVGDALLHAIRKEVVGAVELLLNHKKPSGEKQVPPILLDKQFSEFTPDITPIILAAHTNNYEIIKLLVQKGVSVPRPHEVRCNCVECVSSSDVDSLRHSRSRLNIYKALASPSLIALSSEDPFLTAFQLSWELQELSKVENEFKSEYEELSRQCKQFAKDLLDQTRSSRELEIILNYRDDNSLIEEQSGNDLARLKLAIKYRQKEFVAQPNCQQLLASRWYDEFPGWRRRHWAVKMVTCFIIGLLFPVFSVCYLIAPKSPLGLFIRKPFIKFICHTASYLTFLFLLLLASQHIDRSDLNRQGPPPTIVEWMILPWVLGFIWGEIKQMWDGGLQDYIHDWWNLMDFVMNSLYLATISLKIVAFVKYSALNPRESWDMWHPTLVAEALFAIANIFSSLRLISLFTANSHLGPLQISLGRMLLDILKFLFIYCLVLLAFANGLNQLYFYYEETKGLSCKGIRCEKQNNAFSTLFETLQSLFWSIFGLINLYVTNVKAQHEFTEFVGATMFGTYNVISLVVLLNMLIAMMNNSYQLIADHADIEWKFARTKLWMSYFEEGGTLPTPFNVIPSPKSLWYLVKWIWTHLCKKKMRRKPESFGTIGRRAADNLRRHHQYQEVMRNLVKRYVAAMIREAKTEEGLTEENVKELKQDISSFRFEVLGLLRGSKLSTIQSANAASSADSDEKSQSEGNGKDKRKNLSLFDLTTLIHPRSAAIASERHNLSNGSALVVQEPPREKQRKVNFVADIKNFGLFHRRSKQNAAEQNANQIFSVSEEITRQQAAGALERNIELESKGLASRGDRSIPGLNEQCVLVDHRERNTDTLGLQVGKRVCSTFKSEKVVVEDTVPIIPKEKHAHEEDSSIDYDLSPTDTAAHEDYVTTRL
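System: HEK293 cells stably co-expressing mouse TRPC4beta and mu-opioid receptor; Schedule: Fluo4 dye loading 45 min at room temperature, 110 s recording; Detection: Fluo4 fluorescence, kinetic; Evaluation: B-scored integrated calcium fluorescence ratio; Controls: buffer (low) and maximal DAMGO (high).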
TRPC6 act: activators of mouse TRPC6 channel | Q61143 | HEK293-TRPC6 membrane potential dye fluorescence; hits give high values | B-score at 10 µM | 310,000 tested, 0.13% active;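 active = B-score of the integrated fluorescence ratio above library mean plus 3 SD, and starting fluorescence ratio within library mean plus 5 SD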;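 also: higher score means more depolarization so channel activation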
TRPC4 PAM: allosterically enhances the mouse TRPC4 cation channel | Q9QUQ5 | HEK293 TRPC4beta/mu-opioid, DAMGO EC20, Fluo-4 Ca2+ flux; hits give high values | B-score at 10 µM | 310,000 tested, 0.42% active | AID 2227;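 active = B-score of calcium response area above 5 SD of library B-scores, with initial fluorescence ratio within 5 SD of library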
TRPC4 inh: inhibitors of mouse TRPC4 channel. Q9QUQ5. HEK293 TRPC4beta/mu-opioid, DAMGO-evoked Fluo4 calcium flux; hits give low values. B-score at 10 µM. 300,000 tested, 0.39% active;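 active = B-score over 3 SD under the library average, no early fluorescence shift, positive overall ratio signal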
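Assay system: Stable TRPC4beta/mu-opioid receptor HEK293 cells | Reagent: DAMGO in two steps, submaximal then maximal | Compound dosing: Single concentration per test compound | Signal: Fluo4 Ca2+ flux fluorescence | Evaluation: Per-well B score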
TRPC6 inhibitor: blocks the mouse TRPC6 cation channel; Q61143; HEK293-TRPC6, membrane potential dye, ACh-evoked depolarization; hits give low values; B-score at 10 µM; 310,000 tested, 1.1% active;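 active = B-score under library mean minus 3 SD, initial fluorescence not abnormally high, positive integrated signal ratio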;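 also: B-score derived from integrated fluorescence ratio over the kinetic read; more negative B-score means stronger inhibition of depolarization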
Numbers stand for hits; . = inactive. Compounds with a hit are over-represented: about 2.3% of the library has one in this group of screens.

SMILES	TRPC4 agonist	TRPC6 act	TRPC4 PAM	TRPC4 inh	TRPC6 inhibitor
CCCN(CCC)CCNC(=O)c1cc2c(=O)n(C)c3ccccc3c2n1C	.	.	13	.	.
CCN(CC#CCC(O)(c1ccccc1)c1ccccc1)C(C)C	.	.	.	.	.
c1cncc(-c2nc(NCCCn3ccnc3)c3ccccc3n2)c1	.	.	.	.	.
CCN(CC)CCCN(Cc1cc2cc3c(cc2[nH]c1=O)OCO3)C(=S)NCc1ccco1	.	.	.	.	.
CCOC(=O)c1c(NC(=O)c2ccccc2C)sc2c1CC(C)(C)OC2	.	.	11	.	.
Cc1cc(Cl)ccc1OC(C)C(=O)Nc1ccccc1N1CCOCC1 (stereo not drawn)	.	.	22	.	.
O=[N+]([O-])c1cc(C(F)(F)F)ccc1N1CCN(S(=O)(=O)c2ccc3c(c2)CCCC3)CC1	.	.	.	.	.
CCOC(=O)CC(NS(=O)(=O)c1ccc(OC)c(C)c1)c1cccc([N+](=O)[O-])c1 (stereo not drawn)	.	.	.	-6	.
COc1ccccc1N1CCN(C2CCCN(Cc3ccccc3OCCO)C2)CC1 (stereo not drawn)	.	.	12	.	.
CCN1CCN(CC(=O)N2CCCC(C(=O)c3ccc(Oc4ccccc4)cc3)C2)CC1 (stereo not drawn)	.	.	.	.	.
CCCCN(CC)CCNC(=O)c1cc2c(-c3ccc(Cl)cc3)nn(C)c2s1	94	.	.	.	.
COc1cc(/C=C2\CCC/C(=C\c3ccc(O)c(OC)c3)C2=O)ccc1O	.	.	.	-6	.
Cc1cccc(C)c1NC(=O)Cn1c(=O)n(CCCC(=O)NC2CCN(Cc3ccccc3)CC2)c(=O)c2ccccc21	.	.	.	.	.
C/C(=N\NC(=O)CNC(=O)c1cccs1)c1ccc(Cl)c(Cl)c1	.	.	.	.	.
O=c1cc2c(nn1Cc1ccc(F)cc1)-c1ccccc1CC2	.	.	11	-7	.
COc1cc(C(=O)Nc2ccc(S(=O)(=O)N3CCOCC3)cc2)c([N+](=O)[O-])cc1OC	.	.	.	.	.
COC(=O)c1c(NC(=O)C(C)(C)C)sc2c1CCN(Cc1ccccc1)C2	.	.	.	.	.
NC(=S)N/N=C/c1ccc(Br)o1	.	.	10	.	.
CCN1CCN(c2ccc(S(=O)(=O)N3CCCCC3)cc2NC(=O)Cc2c(F)cccc2Cl)CC1	.	.	11	.	.
CC(C)(C)OC(=O)CC1(C#N)c2ccccc2C(Br)=CN1C(=O)c1ccccc1 (stereo not drawn)	.	.	.	.	.
Cc1ccc(NS(=O)(=O)c2ccc(C(=O)N3CC(C)CC(C)C3)cc2)cc1 (stereo not drawn)	104	.	.	.	.
CCC(C)c1ccc(OCc2ccc(C(=O)OC)o2)cc1 (stereo not drawn)	.	.	.	.	.
O=C(NCCNC1CCC(c2ccccc2)CC1)c1ccc(F)cc1 (stereo not drawn)	61	.	.	.	.
COc1cccc(N(C(=O)c2snc(C(N)=O)c2N)C(C(=O)NCC2CCCO2)c2ccc3ncccc3c2)c1 (stereo not drawn)	.	.	.	-6	.
CC(C)C1CC(CCNCc2ccc3c(c2)OCO3)(c2ccccc2)CCO1 (stereo not drawn)	122	.	.	.	.
SMILES	TRPC4 agonist	TRPC6 act	TRPC4 PAM	TRPC4 inh	TRPC6 inhibitor
Cc1nc(N2CCN(c3ccccn3)CC2)c2c(C)c(C(=O)N3CCN(c4ccc(F)cc4)CC3)sc2n1	.	.	.	-10	.
CCCCN(CC)CCCNC(=O)c1ccc2c(c1)N(CC)C(=O)c1ccccc1S2(=O)=O	.	.	14	.	.
O=C(Nc1nnc(-c2ccc(F)cc2)o1)c1cc(Cl)sc1Cl	220	.	.	.	.
CN1CCN(C2=C(NS(=O)(=O)c3cccs3)C(=O)c3ccccc3C2=O)CC1	.	.	.	.	.
COc1ccc(-c2nn(C)c3sc(C(=O)NCCN(C)C)cc23)cc1OC	.	.	.	.	.
CCn1c(SCC(=O)Nc2cccc(C)c2)nc2ccccc2c1=O	.	.	.	.	.
O=C(c1ccc2c(c1)OCO2)C1CCCN(Cc2ccccc2OC(F)F)C1 (stereo not drawn)	.	.	.	-7	.
S=C(NCc1ccco1)Nc1ccc(Cl)cn1	.	.	.	.	.
Cc1cc2occ(CC(=O)N(C)CC(=O)Nc3ccccc3Br)c2cc1C	.	.	.	.	.
CCCc1noc2c1/C(=N\O)CC(CC(C)SCC)C2 (stereo not drawn)	.	.	.	-6	.
CSC1=NC(C)N2C(SC)=NC(C)N12 (stereo not drawn)	.	.	.	.	.
CCC(C(=O)NCCC(C)C)n1ccc2cc(S(=O)(=O)N3CCCCC3)ccc21 (stereo not drawn)	.	.	.	.	.
CC(C)(CO)NCc1ccccc1OCC(=O)Nc1ccccc1	.	.	.	.	.
N=c1c2c(ncn1Cc1ccco1)Oc1ccc3ccccc3c1C2c1ccccc1 (stereo not drawn)	.	.	.	.	.
O=C(NN1CCOCC1)c1cccc(Cl)c1	.	.	.	.	.
Cc1cccc(/C=N/NC(=O)c2cccc(Cl)c2)n1	.	.	21	.	.
CCCNc1nc2ccccc2n2c(C)nnc12	.	.	.	-6	.
COc1cccc(CNc2ccc([N+](=O)[O-])cc2C)c1	.	.	.	.	.
Cc1c(CCOC(=O)C23CC4CC(CC(C)(C4)C2)C3)sc[n+]1Cc1ccccc1	.	.	.	.	.
O=C(CCCCn1c(=O)[nH]c2ccccc2c1=O)NC1CCN(Cc2ccccc2)CC1	86	.	.	.	.
CC(C)c1cccc(OCCCCN(C)C)c1	.	.	17	.	.
CCN1C(=O)[C@H]2[C@@H](c3ccc(-c4ccccc4)cc3)N3CCC[C@@]3(C(=O)OC)[C@H]2C1=O	.	.	.	.	.
N#Cc1c(Oc2ccc3ccccc3c2)sc(C(=O)c2ccccc2)c1N	.	.	12	.	.
COc1cccc(-c2nn(-c3ccccc3)cc2CN(C)C(C)c2ccncn2)c1 (stereo not drawn)	51	.	.	-6	.
COc1ccc2nc(C)c(C(N)=O)cc2c1	.	.	.	.	.
SMILES	TRPC4 agonist	TRPC6 act	TRPC4 PAM	TRPC4 inh	TRPC6 inhibitor
Cc1ccc(Cl)cc1NC(=O)CN1CCOCC1	.	.	.	.	.
Cc1ccc(OCC(=O)NNC(=S)NC(=O)C2CCCCC2)c(C)c1	54	.	.	.	.
CCCN1C(=O)c2[nH]nc(-c3cc(Cl)c(C)cc3O)c2C1c1ccc(O)c(OC)c1 (stereo not drawn)	.	.	11	.	.
NCCCCCC(=O)Nc1ccncc1	.	.	.	.	.
CCN1CCN(c2ccc(S(=O)(=O)N3CCOCC3)cc2NC(=O)C(C)Oc2cccc(Cl)c2)CC1 (stereo not drawn)	101	.	.	.	.
NS(=O)(=O)c1ccc(CCNC(=O)COC(=O)CCSc2ccc(Cl)cc2)cc1	.	.	.	.	.
CC(=O)O[C@H]1CC[C@@]2(C)C(CCC3C2CC[C@]2(C)OC(=O)CCC32)C1 (stereo partly drawn)	.	.	10	.	.
CCCCN(CC)CCCNC(=S)Nc1ccc2nc3n(c(=O)c2c1)CCCCC3	.	.	10	.	.
S=C(CN1CCCC1=S)NCCc1ccccc1	.	.	.	.	.
